Measured values reported in ChEMBL document CHEMBL2412955, “Synthesis and antibacterial activities of N-substituted-glycinyl 1H-1,2,3-triazolyl oxazolidinones” (2013).
Converted amounts (≈) assume the structure as drawn.

Assays:
Assay type in all cases: functional
Staphylococcus aureus [1] = assay: Antibacterial activity against methicillin-susceptible Staphylococcus aureus after 18 hrs by NCCLS agar dilution method
In short: (§1)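 Clinical isolates were tested by agar dilution on Mueller-Hinton agar with drug dilutions from 0.12 to 64 µg/ml. Test compounds were dissolved in 80% DMSO in water. Final inoculum was 10^7 CFU/ml, incubated at 35 °C for 18 h. MIC was the lowest concentration inhibiting visible growth.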

Haemophilus influenzae = assay: Antibacterial activity against Haemophilus influenzae ATCC 49247 after 18 hrs by NCCLS agar dilution method; conditions: ATCC 49247, 18 h
In short: (§2)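 NCCLS agar dilution on Mueller-Hinton agar with 5% sheep blood added to support growth. Drug dilutions 0.12–64 µg/ml. Test agents in 80% DMSO in water, linezolid in 40% water in ethanol. Final inoculum 10^7 CFU/ml, 18 h at 35 °C. MIC read as the lowest concentration with no visible growth.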

Enterococcus [2] = assay: Antibacterial activity against vancomycin-resistant Enterococcus after 18 hrs by NCCLS agar dilution method; in short: as §1
Moraxella catarrhalis = assay: Antibacterial activity against Moraxella catarrhalis ATCC 8176 after 18 hrs by NCCLS agar dilution method; conditions: ATCC 8176, 18 h; in short: as §2
Staphylococcus aureus [3] = assay: Antibacterial activity against methicillin-resistant Staphylococcus aureus after 18 hrs by NCCLS agar dilution method; in short: as §1
Streptococcus pneumoniae = assay: Antibacterial activity against penicillin-resistant Streptococcus pneumoniae after 18 hrs by NCCLS agar dilution method
In short: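 Agar dilution was run on Mueller-Hinton agar supplemented with 5% sheep blood, with drug dilutions from 0.12 to 64 µg/ml. Test compounds were dissolved in 80% DMSO in water. Final inoculum was 10^7 CFU/ml, incubated at 35 °C for 18 h. MIC was the lowest concentration preventing visible growth.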

Escherichia coli = assay: Antibacterial activity against Escherichia coli ATCC 25922 after 18 hrs by NCCLS agar dilution method; conditions: ATCC 25922, 18 h
In short: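 Agar dilution per NCCLS on Mueller-Hinton agar, drug dilutions 0.12–64 µg/ml. Linezolid dissolved in 40% water in ethanol, vancomycin in water, test agents in 80% DMSO in water. Inoculum 10^7 CFU/ml (final), incubated 35 °C for 18 h. MIC is the lowest concentration preventing visible growth.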

Staphylococcus [4] = assay: Antibacterial activity against methicillin-susceptible coagulase-negative Staphylococcus after 18 hrs by NCCLS agar dilution method; in short: as §1
Staphylococcus [5] = assay: Antibacterial activity against methicillin-resistant coagulase-negative Staphylococcus after 18 hrs by NCCLS agar dilution method; in short: as §1
Enterococcus [6] = assay: Antibacterial activity against vancomycin-susceptible Enterococcus after 18 hrs by NCCLS agar dilution method; in short: as §1
Staphylococcus aureus [7] = assay: Antibacterial activity against Staphylococcus aureus ATCC 25923 after 18 hrs by NCCLS agar dilution method; conditions: ATCC 25923, 18 h
In short: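 Plain Mueller-Hinton agar, agar dilution per NCCLS, concentrations 0.12–64 µg/ml. Test agents in 80% DMSO in water, linezolid in 40% water in ethanol, vancomycin in water. Final inoculum 10^7 CFU/ml, 35 °C for 18 h. MIC = lowest concentration inhibiting visible growth.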

Staphylococcus aureus [8] = assay: Antibacterial activity against Staphylococcus aureus ATCC 25923 after 18 hrs by […] in presence of human plasma; conditions: ATCC 25923, Plasma
In short: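 To gauge plasma protein binding and/or plasma instability, MIC was determined in Mueller-Hinton broth containing 50% human plasma. Linezolid served as a reference agent. Ratio compares this MIC with the MIC obtained without plasma.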

Structure (SMILES)	MIC (Staphylococcus aureus [1])	MIC (Haemophilus influenzae)	MIC (Enterococcus [2])	MIC (Moraxella catarrhalis)	MIC (Staphylococcus aureus [3])	MIC (Streptococcus pneumoniae)	MIC (Escherichia coli)	MIC (Staphylococcus [4])	MIC (Staphylococcus [5])	MIC (Enterococcus [6])	MIC (Staphylococcus aureus [7])	MIC (Staphylococcus aureus [8])
Cc1cn(C[C@H]2CN(c3ccc(N4CCN(C(=O)CNC(=O)C(F)(F)F)CC4)c(F)c3)C(=O)O2)nn1	4 µg/mL (≈ 7.79 µM)	32 µg/mL (≈ 62.3 µM)	4 µg/mL (≈ 7.79 µM)	16 µg/mL (≈ 31.2 µM)	4 µg/mL (≈ 7.79 µM)	1 µg/mL (≈ 1.95 µM)	> 64 µg/mL	4 µg/mL (≈ 7.79 µM)	4 µg/mL (≈ 7.79 µM)	4 µg/mL (≈ 7.79 µM)	8 µg/mL (≈ 15.6 µM)	16 µg/mL
CC(C)(C)OC(=O)NCC(=O)N1CCN(c2ccc(N3C[C@H](Cn4ccnn4)OC3=O)cc2F)CC1	2 µg/mL (≈ 3.97 µM)	> 64 µg/mL	2 µg/mL (≈ 3.97 µM)	32 µg/mL (≈ 63.6 µM)	2 µg/mL (≈ 3.97 µM)	2 µg/mL (≈ 3.97 µM)	> 64 µg/mL	2 µg/mL (≈ 3.97 µM)	2 µg/mL (≈ 3.97 µM)	2 µg/mL (≈ 3.97 µM)	4 µg/mL (≈ 7.94 µM)	8 µg/mL
Cc1cn(C[C@H]2CN(c3ccc(N4CCN(C(=O)CNC(=O)OC(C)(C)C)CC4)c(F)c3)C(=O)O2)nn1	4 µg/mL (≈ 7.73 µM)	≥ 64 µg/mL	8 µg/mL (≈ 15.5 µM)	16 µg/mL (≈ 30.9 µM)	8 µg/mL (≈ 15.5 µM)	4 µg/mL (≈ 7.73 µM)	> 64 µg/mL	4 µg/mL (≈ 7.73 µM)	4 µg/mL (≈ 7.73 µM)	4 µg/mL (≈ 7.73 µM)	4 µg/mL (≈ 7.73 µM)	16 µg/mL
CC(=O)NCC(=O)N1CCN(c2ccc(N3C[C@H](Cn4ccnn4)OC3=O)cc2F)CC1	2 µg/mL (≈ 4.49 µM)	64 µg/mL (≈ 144 µM)	2 µg/mL (≈ 4.49 µM)	32 µg/mL (≈ 71.8 µM)	4 µg/mL (≈ 8.98 µM)	1 µg/mL (≈ 2.24 µM)	> 64 µg/mL	2 µg/mL (≈ 4.49 µM)	2 µg/mL (≈ 4.49 µM)	2 µg/mL (≈ 4.49 µM)	4 µg/mL (≈ 8.98 µM)	8 µg/mL
CC(=O)NCC(=O)N1CCN(c2ccc(N3C[C@H](Cn4cc(C)nn4)OC3=O)cc2F)CC1	2 µg/mL (≈ 4.35 µM)	32 µg/mL (≈ 69.6 µM)	4 µg/mL (≈ 8.71 µM)	16 µg/mL (≈ 34.8 µM)	2 µg/mL (≈ 4.35 µM)	1 µg/mL (≈ 2.18 µM)	> 64 µg/mL	2 µg/mL (≈ 4.35 µM)	2 µg/mL (≈ 4.35 µM)	2 µg/mL (≈ 4.35 µM)	4 µg/mL (≈ 8.71 µM)	8 µg/mL
Cc1cn(C[C@H]2CN(c3ccc(N4CCN(C(=O)CNC(=O)C(Cl)Cl)CC4)c(F)c3)C(=O)O2)nn1	4 µg/mL (≈ 7.57 µM)	> 32 µg/mL	4 µg/mL (≈ 7.57 µM)	16 µg/mL (≈ 30.3 µM)	4 µg/mL (≈ 7.57 µM)	2 µg/mL (≈ 3.79 µM)	> 64 µg/mL	4 µg/mL (≈ 7.57 µM)	4 µg/mL (≈ 7.57 µM)	4 µg/mL (≈ 7.57 µM)	8 µg/mL (≈ 15.1 µM)	16 µg/mL
CCOC(=O)CC(=O)NCC(=O)N1CCN(c2ccc(N3C[C@H](Cn4ccnn4)OC3=O)cc2F)CC1	4 µg/mL (≈ 7.73 µM)	64 µg/mL (≈ 124 µM)	8 µg/mL (≈ 15.5 µM)	32 µg/mL (≈ 61.8 µM)	4 µg/mL (≈ 7.73 µM)	2 µg/mL (≈ 3.86 µM)	> 64 µg/mL	4 µg/mL (≈ 7.73 µM)	4 µg/mL (≈ 7.73 µM)	4 µg/mL (≈ 7.73 µM)	8 µg/mL (≈ 15.5 µM)	16 µg/mL
CCOC(=O)CC(=O)NCC(=O)N1CCN(c2ccc(N3C[C@H](Cn4cc(C)nn4)OC3=O)cc2F)CC1	4 µg/mL (≈ 7.53 µM)	> 64 µg/mL	4 µg/mL (≈ 7.53 µM)	> 64 µg/mL	4 µg/mL (≈ 7.53 µM)	4 µg/mL (≈ 7.53 µM)	> 64 µg/mL	4 µg/mL (≈ 7.53 µM)	4 µg/mL (≈ 7.53 µM)	4 µg/mL (≈ 7.53 µM)	8 µg/mL (≈ 15.1 µM)	16 µg/mL
